{"data": "Measured values of several laboratories", "target": "Inhibitor of nuclear factor kappa-B kinase subunit epsilon (IKBKE, Homo sapiens, UniProt Q14164)", "One construct used (Q14164 1-716)": "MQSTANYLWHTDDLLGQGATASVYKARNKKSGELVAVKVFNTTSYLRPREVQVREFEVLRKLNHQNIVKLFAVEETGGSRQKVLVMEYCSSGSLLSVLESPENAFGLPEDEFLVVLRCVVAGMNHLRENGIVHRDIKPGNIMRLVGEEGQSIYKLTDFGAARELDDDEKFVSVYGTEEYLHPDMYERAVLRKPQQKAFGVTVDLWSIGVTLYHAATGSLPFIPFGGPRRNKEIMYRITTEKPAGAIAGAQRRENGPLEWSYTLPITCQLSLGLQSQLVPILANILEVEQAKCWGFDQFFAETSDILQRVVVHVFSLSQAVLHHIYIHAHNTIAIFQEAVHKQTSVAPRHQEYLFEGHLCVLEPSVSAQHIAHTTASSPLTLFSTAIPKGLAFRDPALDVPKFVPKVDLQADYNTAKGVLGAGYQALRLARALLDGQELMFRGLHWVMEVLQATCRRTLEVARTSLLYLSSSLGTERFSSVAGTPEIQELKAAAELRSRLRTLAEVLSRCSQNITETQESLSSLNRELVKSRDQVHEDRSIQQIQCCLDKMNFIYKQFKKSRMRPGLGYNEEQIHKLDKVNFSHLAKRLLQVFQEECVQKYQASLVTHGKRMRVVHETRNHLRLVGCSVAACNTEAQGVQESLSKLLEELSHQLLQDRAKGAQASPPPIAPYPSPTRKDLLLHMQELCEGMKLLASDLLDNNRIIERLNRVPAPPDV", "note": "Each line is one published result; the experiments were not run side by side."}
{"Structure (SMILES)": "COc1cc2c(N3CCN(C(=O)Nc4ccc(OC(C)C)cc4)CC3)ncnc2cc1OCCCN1CCCCC1", "read-out": "cell-free assay", "tested at": "0.5 µM", "endpoint": "remaining signal", "value": "96.2%"}
{"Structure (SMILES)": "O=C(N[C@H]1CCCCC/C=C\\C2C[C@@]2(C(=O)O)NC(=O)[C@@H]2C[C@@H](Oc3ccncc3)CN2C1=O)OC1CCCC1 (stereo partly shown)", "read-out": "binding", "technique": "competition with immobilised ligand", "tested at": "1 µM", "endpoint": "remaining binding", "value": "100%"}
{"Structure (SMILES)": "CCOc1cc(-c2nncn2C)ccc1Nc1ncc2cc(C)nc(NCC(C)(C)C)c2n1", "read-out": "enzyme activity", "action": "inhibitor", "technique": "FRET", "tested at": "1 µM", "endpoint": "inhibition", "value": "< 15%"}
{"Structure (SMILES)": "C[C@@H]1CN(c2cc(-c3nn(C)c4ccc(OC5(C)CC5)cc34)ncn2)C[C@H](C)O1", "read-out": "cell-free assay", "technique": "competition with immobilised ligand", "tested at": "1 µM", "endpoint": "remaining binding", "value": "65%"}
{"Structure (SMILES)": "NS(=O)(=O)c1ccc(CNc2ccnc(Nc3cccc(NC(=O)N4CCCC4)c3)n2)cc1", "read-out": "enzyme activity", "action": "inhibitor", "technique": "radiometric", "tested at": "1 µM", "endpoint": "remaining activity", "value": "79%"}
{"Structure (SMILES)": "CC/C(=N\\NC(=O)NCc1cccc(O)c1)c1ccc(O)c(C)c1O", "read-out": "enzyme activity", "action": "inhibitor", "tested at": "0.1 µM", "endpoint": "inhibition", "value": "-0.4%"}
{"Structure (SMILES)": "c1cc(CN2CCOCC2)cc(Nc2nccc(NCCc3cnc[nH]3)n2)c1", "read-out": "enzyme activity", "action": "inhibitor", "technique": "radiometric", "tested at": "1 µM", "endpoint": "remaining activity", "value": "80%"}
{"Structure (SMILES)": "Cc1c(NC(=O)c2cc(C(N)=O)nc3cc(F)ccc23)c(C(F)(F)F)nn1Cc1ccc(C#N)cc1", "read-out": "cell-free assay", "technique": "competition with immobilised ligand", "tested at": "1 µM", "endpoint": "remaining binding", "value": "75%"}
{"Structure (SMILES)": "Nc1nc(Nc2ccc(S(N)(=O)=O)cc2)nn1C(=O)c1c(F)cccc1F", "read-out": "cell-free assay", "tested at": "0.5 µM", "endpoint": "remaining signal", "value": "95.9%"}
{"Structure (SMILES)": "CC(=O)C1=C(C)N(c2cccc(C(F)(F)F)c2)C(=O)N[C@@H]1c1ccc(C#N)nc1", "read-out": "cell-free assay", "technique": "competition with immobilised ligand", "tested at": "1 µM", "endpoint": "remaining binding", "value": "98.2%"}
{"Structure (SMILES)": "COc1ccc(COc2ccc(Cc3cnc(N)nc3N)cc2OC)cc1", "read-out": "cell-free assay", "tested at": "0.5 µM", "endpoint": "remaining signal", "value": "96.7%"}
{"Structure (SMILES)": "CN1CCc2cc(Nc3ncc(C4CC4)c(NCCCNC(=O)C4CCC4)n3)ccc2C1", "read-out": "enzyme activity", "action": "inhibitor", "technique": "radiometric", "tested at": "1 µM", "endpoint": "remaining activity", "value": "4%"}
{"Structure (SMILES)": "C[C@H](c1cccc(C#N)c1)n1cc(Cl)cc(C(N)=O)c1=N", "read-out": "cell-free assay", "technique": "competition with immobilised ligand", "tested at": "1 µM", "endpoint": "remaining binding", "value": "82%"}
{"Structure (SMILES)": "COc1cc2ncnc(Nc3ccc(Oc4ccccc4)c(C)c3C)c2cc1OC", "read-out": "enzyme activity", "action": "inhibitor", "tested at": "1 µM", "endpoint": "inhibition", "value": "1%"}
{"Structure (SMILES)": "NS(=O)(=O)c1ccc(CNc2nc(Nc3cccc(CN4CCOCC4)c3)ncc2C2CC2)cc1", "read-out": "enzyme activity", "action": "inhibitor", "technique": "radiometric", "tested at": "1 µM", "endpoint": "remaining activity", "value": "43%"}
{"Structure (SMILES)": "N#CCCc1ccc2c(c1)-c1[nH]c3ccc([N+](=O)[O-])cc3c1CC(=O)N2", "read-out": "cell-free assay", "tested at": "0.5 µM", "endpoint": "remaining signal", "value": "89.2%"}
{"Structure (SMILES)": "CC(C)CC(=O)N1CCc2nc(-c3ccc(Br)cc3)nc(N(C)Cc3ccccc3)c2C1", "read-out": "cell-free assay", "technique": "competition with immobilised ligand", "tested at": "0.1 µM", "endpoint": "remaining binding", "value": "100%"}
{"Structure (SMILES)": "Cc1nn(CC(F)(F)F)cc1Nc1nccc(NCc2ccc(S(N)(=O)=O)cc2)n1", "read-out": "enzyme activity", "action": "inhibitor", "technique": "radiometric", "tested at": "1 µM", "endpoint": "remaining activity", "value": "73%"}
{"Structure (SMILES)": "COc1cc(/C=C/C(=O)CC(=O)/C=C/c2ccc(O)c(OC)c2)ccc1O", "read-out": "enzyme activity", "action": "inhibitor", "tested at": "1 µM", "endpoint": "activity vs control", "value": "72%"}
{"Structure (SMILES)": "COc1cc(-c2cn(C3CCc4c(F)cccc4N(CC(F)(F)F)C3=O)nn2)ccc1-n1cnc(C)c1 (stereo not shown)", "read-out": "cell-free assay", "technique": "competition with immobilised ligand", "tested at": "1 µM", "endpoint": "remaining binding", "value": "100%"}
{"Structure (SMILES)": "Cc1nn(CC(F)(F)F)cc1Nc1nccc(NCCc2cnc[nH]2)n1", "read-out": "enzyme activity", "action": "inhibitor", "technique": "radiometric", "tested at": "1 µM", "endpoint": "remaining activity", "value": "83%"}
{"Structure (SMILES)": "Cc1cc(NC(=O)c2cccc3cc(-c4cccc5[nH]nc(N)c45)ccc23)ccc1F", "read-out": "enzyme activity", "action": "inhibitor", "tested at": "0.1 µM", "endpoint": "activity vs control", "value": "111%"}
